The values that follow come from ChEMBL document CHEMBL5705899 (Biochem J, 2014).

Assay [1] deals with Eukaryotic elongation factor 2 kinase (Homo sapiens) (UniProt O00418). Kind of assay: Inhibition of recombinant human N-terminal GST-tagged EF2K (2 to 725 residues) expressed in Escherichia coli assessed as remaining activity at 1 uM using RKKFGESKTKTKEFL as substrate incubated for 30 mins in presence of [gamma-33P]ATP by filter binding method relative to control.
The target of assay [2] is Receptor tyrosine-protein kinase erbB-2 (Homo sapiens) (UniProt P04626). In words: Inhibition of human ERBB2 at 1 uM using polyEY as substrate in presence of 33P-ATP by ProQinase assay.
Assay [3] has as its target NUAK family SNF1-like kinase 2 (Homo sapiens) (UniProt Q9H093). In words: Inhibition of human SNARK at 1 uM using histone H2B as substrate in presence of 33P-ATP by ProQinase assay.
Assay [4] has as its target Serine/threonine-protein kinase pim-3 (Homo sapiens) (UniProt Q86V86). Kind of assay: Inhibition of human PIM3 at 1 uM using RBER-GSK3 as substrate in presence of 33P-ATP by ProQinase assay.
The target of assay [5] is Dual specificity testis-specific protein kinase 1 (Homo sapiens) (UniProt Q15569). In words: Inhibition of recombinant human N-terminal GST-tagged TESK1 (1 to 315 residues) expressed in Escherichia coli assessed as remaining activity at 1 uM using Cofilin 2 as substrate incubated for 30 mins in presence of [gamma-33P]ATP by filter binding method relative to control.
In another assay the test system is U2OS. Kind of assay: Inhibition of PI3K in human U2OS cells expressing FLAG-tagged SGK3 assessed as reduction in AKT phosphorylation at S473 residues at 0.01 to 1 uM 1 hr by immunoblot analysis. The class given is cell-based. As to conditions: dose 0.01-1 µM. In a few lines:
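Flp-In T-REx U2OS cells were grown in McCoy medium with 10% FBS. Expression of C-terminally FLAG-tagged full-length SGK3 was induced with 0.01 mg/ml doxycycline for 24 h. Cells were treated with inhibitor for 1 h and lysed in phosphatase-inhibitor buffer. Lysates were cleared at 16000 g for 10 min at 4°C, protein was measured by Bradford, and phosphorylation was read by immunoblot with ECL detection.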
A general note: A western blot detects proteins with antibodies after separation by electrophoresis.

In assay [6] the target is Phosphatidylinositol 5-phosphate 4-kinase type-2 alpha (Homo sapiens) (UniProt P48426). Kind of assay: Inhibition of recombinant human N-terminal His6-tagged PIP5K2alpha (1 to 406 residues) expressed in Escherichia coli at 1 uM using diC8 PI(5)P as substrate incubated for 40 mins by ADP-Glo assay. A general note: In ADP-Glo the light output rises with the ADP produced.

The target of assay [7] is LIM domain kinase 1 (Homo sapiens) (UniProt P53667). Kind of assay: Inhibition of human LIMK1 at 1 uM using CFL2 as substrate in presence of 33P-ATP by ProQinase assay.
Assay [8] deals with Diacylglycerol kinase kappa (Homo sapiens) (UniProt Q5KSL6). In words: Inhibition of DGKkappa (unknown origin) at 1 uM.
The target of assay [9] is Inhibitor of nuclear factor kappa-B kinase subunit epsilon (Homo sapiens) (UniProt Q14164). In words: Inhibition of recombinant human N-terminal GST-tagged IKKepsilon (1 to 716 residues) expressed in baculovirus infected Sf21 cells assessed as remaining activity at 1 uM using MBP as substrate incubated for 30 mins in presence of [gamma-33P]ATP by filter binding method relative to control.

Assay [10] concerns the target CDK1/Cyclin E (Homo sapiens) (UniProt P06493+P24864). Kind of assay: Inhibition of human CDK1/Cyclin E1at 1 uM using RBER-CHKtide as substrate in presence of 33P-ATP by ProQinase assay. It counts as protein-complex assay.
Assay [11] has as its target Activin receptor type-1-like (Homo sapiens) (UniProt P37023). Kind of assay: Inhibition of human ACVRL1 at 1 uM using casein as substrate in presence of 33P-ATP by ProQinase assay.
Assay [12] has as its target Receptor tyrosine-protein kinase erbB-4 (Homo sapiens) (UniProt Q15303). In words: Inhibition of recombinant human N-terminal His6-tagged HER4 (706 to 991 residues) expressed in baculovirus infected Sf21 cells assessed as remaining activity at 1 uM using Poly (Glu,Tyr) as substrate incubated for 30 mins in presence of [gamma-33P]ATP by filter binding method relative to control.

For assay [13], the target named is Serine/threonine-protein kinase D2 (Homo sapiens) (UniProt Q9BZL6). Kind of assay: Inhibition of human PRKD2 at 1 uM using RBER-CHKtide as substrate in presence of 33P-ATP by ProQinase assay.
Assay [14] has as its target Diacylglycerol kinase gamma (Homo sapiens) (UniProt P49619). Kind of assay: Inhibition of recombinant human N-terminal His6-tagged DGKgamma (1 to 752 residues) expressed in baculovirus expression system at 1 uM using diacyl-glycerol as substrate incubated for 40 mins by ADP-Glo assay.
The target of assay [15] is Tyrosine-protein kinase CSK (Homo sapiens) (UniProt P41240). In words: Inhibition of recombinant human N-terminal GST-tagged CSK (1 to 450 residues) expressed in Escherichia coli assessed as remaining activity at 1 uM Cdc2 peptide as substrate incubated for 30 mins in presence of [gamma-33P]ATP by filter binding method relative to control.
The target of a further assay is PI3K p110 beta/p85 alpha (Homo sapiens, UniProt P42338). Kind of assay: Inhibition of human PIK3CB/PIK3R1 using PIP2/PS as substrate by ADP-Glo assay. It counts as protein-complex assay.
For assay [16], the target named is RAC-alpha serine/threonine-protein kinase (Homo sapiens) (UniProt P31749). In words: Inhibition of human AKT1 at 1 uM using RBER-GSK3 as substrate in presence of 33P-ATP by ProQinase assay.
In assay [17] the target is Serine/threonine-protein kinase 24 (Homo sapiens) (UniProt Q9Y6E0). Kind of assay: Inhibition of human MST3 at 1 uM using casein as substrate in presence of 33P-ATP by ProQinase assay.
Assay [18] has as its target Phosphatidylinositol 4-kinase alpha (Homo sapiens, UniProt P42356). In words: Inhibition of PI4Kalpha (unknown origin) using D-myo-PtdIns as substrate incubated for 45 mins by ADP-Glo assay. In a few lines:
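PI4Kα: 1 nM enzyme, 72 μM ATP, 25 μM PtdIns. PI4Kβ: 2 nM enzyme, 220 μM ATP, 50 μM PtdIns. Reactions ran 45 min at ambient temperature; ADP-Glo reagent was added for 40 min, then detection reagent for 30 min, then luminescence was read.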

Assay [19] deals with Mitogen-activated protein kinase 14 (Homo sapiens) (UniProt Q16539). Kind of assay: Inhibition of recombinant human N-terminal GST-tagged P38alpha (1 to 360 residues) expressed in Escherichia coli assessed as remaining activity at 1 uM using MBP as substrate incubated for 30 mins in presence of [gamma-33P]ATP by filter binding method relative to control.
Assay [20] addresses Serine/threonine-protein kinase N2 (Homo sapiens) (UniProt Q16513). In words: Inhibition of recombinant N-terminal His6/FLAG-tagged human PRK2 (501 to 984 residues) expressed in baculovirus infected Sf21 cells assessed as remaining activity at 1 uM using S6 peptide as substrate incubated for 30 mins in presence of [gamma-33P]ATP by filter binding method relative to control.

Assay [21] deals with Mitogen-activated protein kinase kinase kinase 1 (Homo sapiens) (UniProt Q13233). Kind of assay: Inhibition of human MAP3K1 at 1 uM using bio-4xCHKT as substrate in presence of 33P-ATP by ProQinase assay.

Molecules are shown by their SMILES. The source made the active and inactive calls. No cut-off for these calls is given here.

Diacylglycerol kinase kappa (Homo sapiens), sequence (Q5KSL6 whole entry, the tested form may be a part): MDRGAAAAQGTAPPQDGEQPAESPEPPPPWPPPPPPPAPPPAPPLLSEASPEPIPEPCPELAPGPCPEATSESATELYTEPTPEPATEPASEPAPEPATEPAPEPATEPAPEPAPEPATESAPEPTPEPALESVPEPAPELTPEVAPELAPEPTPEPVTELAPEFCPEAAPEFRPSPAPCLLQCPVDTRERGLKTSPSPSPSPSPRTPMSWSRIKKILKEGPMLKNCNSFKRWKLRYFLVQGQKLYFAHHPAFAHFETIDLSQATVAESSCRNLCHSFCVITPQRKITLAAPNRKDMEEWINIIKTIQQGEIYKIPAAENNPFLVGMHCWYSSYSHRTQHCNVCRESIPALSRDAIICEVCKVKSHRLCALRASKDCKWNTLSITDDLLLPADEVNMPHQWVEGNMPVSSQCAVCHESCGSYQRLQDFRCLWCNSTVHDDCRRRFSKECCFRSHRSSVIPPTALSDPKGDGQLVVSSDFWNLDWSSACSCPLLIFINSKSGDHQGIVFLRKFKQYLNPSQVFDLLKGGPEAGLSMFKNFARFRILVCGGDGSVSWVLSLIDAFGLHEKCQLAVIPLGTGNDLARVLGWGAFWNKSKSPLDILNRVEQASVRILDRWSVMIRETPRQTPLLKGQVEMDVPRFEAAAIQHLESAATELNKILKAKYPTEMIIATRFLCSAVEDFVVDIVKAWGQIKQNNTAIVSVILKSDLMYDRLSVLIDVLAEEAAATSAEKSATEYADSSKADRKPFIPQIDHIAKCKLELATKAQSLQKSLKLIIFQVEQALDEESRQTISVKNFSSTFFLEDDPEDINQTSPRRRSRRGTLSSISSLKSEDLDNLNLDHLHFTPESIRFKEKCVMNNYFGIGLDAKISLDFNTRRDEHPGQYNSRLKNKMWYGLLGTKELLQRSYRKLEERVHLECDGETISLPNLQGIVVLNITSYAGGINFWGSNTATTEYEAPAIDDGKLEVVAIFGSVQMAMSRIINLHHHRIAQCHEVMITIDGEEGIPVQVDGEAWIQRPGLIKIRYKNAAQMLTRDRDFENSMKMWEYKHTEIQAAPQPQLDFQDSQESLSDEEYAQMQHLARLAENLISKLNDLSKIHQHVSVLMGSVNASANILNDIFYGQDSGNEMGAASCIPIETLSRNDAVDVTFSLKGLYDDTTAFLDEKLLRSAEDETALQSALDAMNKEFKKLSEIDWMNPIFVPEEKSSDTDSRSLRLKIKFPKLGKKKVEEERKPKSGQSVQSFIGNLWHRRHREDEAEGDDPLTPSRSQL
NUAK family SNF1-like kinase 2 (Homo sapiens), sequence (Q9H093 whole entry): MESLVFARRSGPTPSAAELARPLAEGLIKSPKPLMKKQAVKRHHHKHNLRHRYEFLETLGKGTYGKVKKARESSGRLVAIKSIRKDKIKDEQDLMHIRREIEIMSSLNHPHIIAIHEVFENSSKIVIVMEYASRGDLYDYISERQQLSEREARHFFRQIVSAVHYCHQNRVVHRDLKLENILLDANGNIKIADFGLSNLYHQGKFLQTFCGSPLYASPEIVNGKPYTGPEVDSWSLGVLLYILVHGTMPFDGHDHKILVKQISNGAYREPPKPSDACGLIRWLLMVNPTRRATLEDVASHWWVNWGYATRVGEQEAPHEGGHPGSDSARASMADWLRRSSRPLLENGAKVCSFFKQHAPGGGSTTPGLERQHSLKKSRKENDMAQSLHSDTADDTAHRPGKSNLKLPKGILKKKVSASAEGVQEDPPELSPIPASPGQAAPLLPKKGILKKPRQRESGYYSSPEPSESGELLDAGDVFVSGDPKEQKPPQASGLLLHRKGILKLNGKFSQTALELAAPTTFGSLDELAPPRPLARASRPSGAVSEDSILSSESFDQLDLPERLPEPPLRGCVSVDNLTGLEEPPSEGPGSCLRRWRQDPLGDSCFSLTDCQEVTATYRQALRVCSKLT
Phosphatidylinositol 4-kinase alpha, sequence (P42356 whole entry): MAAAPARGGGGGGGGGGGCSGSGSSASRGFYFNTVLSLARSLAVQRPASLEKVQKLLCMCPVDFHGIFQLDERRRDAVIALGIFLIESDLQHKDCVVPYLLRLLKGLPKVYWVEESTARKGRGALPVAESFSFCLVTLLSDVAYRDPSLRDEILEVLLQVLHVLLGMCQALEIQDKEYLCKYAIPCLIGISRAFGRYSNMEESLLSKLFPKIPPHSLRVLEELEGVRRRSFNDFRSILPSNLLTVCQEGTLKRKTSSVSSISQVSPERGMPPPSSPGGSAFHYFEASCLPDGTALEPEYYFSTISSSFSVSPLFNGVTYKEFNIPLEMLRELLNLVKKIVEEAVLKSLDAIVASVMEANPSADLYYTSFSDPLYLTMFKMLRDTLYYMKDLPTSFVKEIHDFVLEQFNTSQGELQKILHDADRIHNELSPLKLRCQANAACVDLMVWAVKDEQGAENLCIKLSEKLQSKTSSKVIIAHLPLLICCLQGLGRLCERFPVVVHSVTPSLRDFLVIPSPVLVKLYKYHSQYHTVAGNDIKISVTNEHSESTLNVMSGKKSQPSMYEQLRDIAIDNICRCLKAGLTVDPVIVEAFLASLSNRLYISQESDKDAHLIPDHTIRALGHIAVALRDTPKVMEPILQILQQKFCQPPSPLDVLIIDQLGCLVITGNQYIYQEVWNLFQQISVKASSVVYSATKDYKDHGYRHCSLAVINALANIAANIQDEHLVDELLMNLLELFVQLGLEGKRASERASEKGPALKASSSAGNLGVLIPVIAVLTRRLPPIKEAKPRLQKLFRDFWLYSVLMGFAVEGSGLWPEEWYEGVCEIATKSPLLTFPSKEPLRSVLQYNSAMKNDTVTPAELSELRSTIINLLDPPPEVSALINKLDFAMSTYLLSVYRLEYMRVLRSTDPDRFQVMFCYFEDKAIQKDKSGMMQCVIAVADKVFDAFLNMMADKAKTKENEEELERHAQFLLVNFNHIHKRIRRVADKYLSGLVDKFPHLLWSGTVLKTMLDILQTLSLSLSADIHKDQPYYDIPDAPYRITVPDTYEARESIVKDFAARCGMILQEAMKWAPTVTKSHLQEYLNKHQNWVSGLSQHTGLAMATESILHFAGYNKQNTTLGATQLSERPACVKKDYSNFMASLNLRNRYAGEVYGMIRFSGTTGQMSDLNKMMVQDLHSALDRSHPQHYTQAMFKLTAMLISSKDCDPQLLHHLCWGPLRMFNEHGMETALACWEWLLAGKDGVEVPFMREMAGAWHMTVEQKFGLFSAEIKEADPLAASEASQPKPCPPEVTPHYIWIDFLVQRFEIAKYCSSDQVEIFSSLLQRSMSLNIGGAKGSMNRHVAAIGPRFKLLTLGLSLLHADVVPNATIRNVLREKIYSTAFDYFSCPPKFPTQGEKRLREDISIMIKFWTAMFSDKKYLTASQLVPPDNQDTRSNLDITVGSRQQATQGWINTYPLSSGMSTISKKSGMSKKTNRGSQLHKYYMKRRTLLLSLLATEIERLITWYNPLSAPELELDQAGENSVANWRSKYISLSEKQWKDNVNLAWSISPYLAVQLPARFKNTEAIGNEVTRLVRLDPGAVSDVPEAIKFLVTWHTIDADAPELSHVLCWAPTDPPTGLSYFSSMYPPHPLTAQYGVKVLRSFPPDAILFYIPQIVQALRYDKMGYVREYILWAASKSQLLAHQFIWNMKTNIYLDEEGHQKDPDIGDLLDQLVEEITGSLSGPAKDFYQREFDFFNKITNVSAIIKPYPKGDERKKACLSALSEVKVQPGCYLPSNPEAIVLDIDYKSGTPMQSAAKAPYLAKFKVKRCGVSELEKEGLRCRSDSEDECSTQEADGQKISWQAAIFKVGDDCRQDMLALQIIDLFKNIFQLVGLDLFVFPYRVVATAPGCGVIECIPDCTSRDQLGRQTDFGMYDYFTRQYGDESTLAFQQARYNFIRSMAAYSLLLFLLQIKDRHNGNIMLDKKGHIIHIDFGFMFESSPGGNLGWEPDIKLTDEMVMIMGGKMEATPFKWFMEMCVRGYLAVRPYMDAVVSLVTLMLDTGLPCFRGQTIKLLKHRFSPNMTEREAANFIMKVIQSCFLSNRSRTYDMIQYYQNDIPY
Mitogen-activated protein kinase 14 (Homo sapiens), sequence (Q16539 whole entry, the tested form may be a part): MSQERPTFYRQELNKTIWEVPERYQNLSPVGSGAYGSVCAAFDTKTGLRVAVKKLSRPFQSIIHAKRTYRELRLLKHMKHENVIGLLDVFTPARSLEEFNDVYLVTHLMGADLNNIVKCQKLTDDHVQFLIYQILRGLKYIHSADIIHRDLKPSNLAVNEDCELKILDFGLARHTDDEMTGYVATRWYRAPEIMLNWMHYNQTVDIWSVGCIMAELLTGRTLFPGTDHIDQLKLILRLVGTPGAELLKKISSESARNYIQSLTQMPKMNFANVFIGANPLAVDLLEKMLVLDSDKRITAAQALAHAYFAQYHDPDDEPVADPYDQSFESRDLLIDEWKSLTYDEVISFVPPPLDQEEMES
CDK1/Cyclin E (Homo sapiens), sequence (P06493 whole entry, looked up): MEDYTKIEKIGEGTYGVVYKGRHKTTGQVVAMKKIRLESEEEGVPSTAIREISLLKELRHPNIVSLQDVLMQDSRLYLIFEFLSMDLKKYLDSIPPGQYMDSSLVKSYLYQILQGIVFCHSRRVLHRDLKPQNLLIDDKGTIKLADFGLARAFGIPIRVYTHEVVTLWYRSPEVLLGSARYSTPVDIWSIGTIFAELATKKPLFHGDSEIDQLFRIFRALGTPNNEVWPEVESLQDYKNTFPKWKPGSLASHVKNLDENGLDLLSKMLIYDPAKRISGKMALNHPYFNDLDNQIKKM
CDK1/Cyclin E (Homo sapiens), sequence (P24864 whole entry, looked up): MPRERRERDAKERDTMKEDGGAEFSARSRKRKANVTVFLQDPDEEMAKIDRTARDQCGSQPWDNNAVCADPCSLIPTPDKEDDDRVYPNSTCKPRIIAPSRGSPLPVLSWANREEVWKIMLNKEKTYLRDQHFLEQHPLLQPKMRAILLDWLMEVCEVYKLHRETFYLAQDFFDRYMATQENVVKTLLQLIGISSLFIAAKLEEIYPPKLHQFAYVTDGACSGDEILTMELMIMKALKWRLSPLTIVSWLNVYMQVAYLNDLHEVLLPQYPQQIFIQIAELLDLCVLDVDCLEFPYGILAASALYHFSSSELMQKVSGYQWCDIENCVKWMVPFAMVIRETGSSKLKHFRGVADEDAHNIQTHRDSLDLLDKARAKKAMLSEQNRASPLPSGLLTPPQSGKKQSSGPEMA

As to `CC(C)(O)CNc1ncc(-c2ccnc(Nc3ccnc(Cl)c3)n2)c(CC2CC2)n1`, the Activity in [1] turned out to be 115%; in assay [5], 95%; in assay [9] it was 103%; in assay [12], 101%; in assay [15], 132%; in assay [19], 125%. For the same compound, the Activity in assay [20] amounted to 116%. The inhibition entry (in assay [2]; in assay [3]; in assay [4]; in the assay on U2OS; in assay [6]; in assay [7]) was “inactive” each time. The inhibition entry in assay [8], in assay [10], in assay [11], in assay [13], in assay [14] and in assay [16] was “inactive” throughout. For the same compound, the inhibition result in [17] and in assay [21] was “inactive” each time. The half-maximal inhibitory concentration (IC50) (usually the concentration at which inhibition is half-maximal) at PI3K p110 beta/p85 alpha was above 10 µM; in assay [18] it was 4.07 µM.
